One experiment has as its system KB. Nature of the experiment: Cytotoxicity against human KB cell line by clonogenic plating efficiency assay after 72 hrs. The format is functional, cell-based. In a few lines:
(§1)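 Clonogenic assay: 1000 cells per well in 6-well dishes, exposed to free maytansinoids (0 to 3 nM) for 72 h, then medium replaced with fresh medium. Colonies grown 7-10 days after plating, fixed and stained with 0.2% crystal violet in 10% formalin/PBS, counted. Surviving fraction = colonies in drug-treated wells / colonies in control wells; IC50 in nM.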

The test system of a further experiment is SK-BR-3. Kind of experiment: Cytotoxicity against human SK-Br-3 cell line by clonogenic plating efficiency assay after 72 hrs. The format is functional, cell-based. Particulars: SK-BR-3, 72 h. The gist of the method:
as §1

Another experiment has as its system A-431. Nature of the experiment: Cytotoxicity against human A431 cell line by clonogenic plating efficiency assay after 72 hrs. The format is functional, cell-based. Particulars: A-431, 72 h.
The test system of a further experiment is A549. Nature of the experiment: Cytotoxicity against human A549 cell line by clonogenic plating efficiency assay after 72 hrs. The format is functional, cell-based. Particulars: A549, 72 h.
In a further experiment the test system is HCT-15. Nature of the experiment: Cytotoxicity against human HCT15 cell line by clonogenic plating efficiency assay after 72 hrs. The class given is cell-based. Particulars: HCT-15, 72 h.
A further experiment concerns MCF7. Kind of experiment: Cytotoxicity against human MCF7 cell line by clonogenic plating efficiency assay after 72 hrs. The format is functional, cell-based. Particulars: MCF7, 72 h.
For another experiment, the system named is A-375. Kind of experiment: Cytotoxicity against human A375 cell line by clonogenic plating efficiency assay after 72 hrs. Conditions: A-375, 72 h. The format is functional, cell-based. The gist of the method:
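Clonogenic survival: 1000 cells per well were plated and exposed to free or antibody-conjugated maytansinoid (0 to 3 nM) for 72 h. Medium was then replaced with fresh medium, and colonies grew for a total of 7-10 days after plating. Colonies were fixed and stained with 0.2% crystal violet in 10% formalin/PBS, then counted. Surviving fraction = colonies in drug-exposed wells / colonies in control wells.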

The next experiment deals with SW-620. Kind of experiment: Cytotoxicity against human SW620 cell line by clonogenic plating efficiency assay after 24 hrs. Particulars: SW-620, 24 h.
In another experiment the test system is OVCAR-3. Kind of experiment: Cytotoxicity against human Ovcar3 cell line by clonogenic plating efficiency assay after 24 hrs. Particulars: OVCAR-3, 24 h.

Some results are limits rather than exact numbers.

In the experiment on KB, `COc1cc2cc(c1Cl)N(C)C(=O)CC(OC(=O)[C@H](C)N(C)C(=O)CSSC)C1(C)OC1C(C)C1CC(O)(NC(=O)O1)C(OC)/C=C/C=C(\C)C2` (stereo partly specified) [METHYLDITHIOACETYL MAYTANSINOID] displayed an IC50 of 0.19 nM.
As to `COc1cc2cc(c1Cl)N(C)C(=O)CC(OC(=O)[C@H](C)N(C)C(=O)CCC(C)S)C1(C)OC1C(C)C1CC(O)(NC(=O)O1)C(OC)/C=C/C=C(\C)C2` (stereo partly specified), the IC50 in the experiment with KB worked out at 0.077 nM; in the experiment with SK-BR-3, 0.031 nM.
For `COc1cc2cc(c1Cl)N(C)C(=O)CC(OC(=O)[C@H](C)N(C)C(=O)CCSSCCC(=O)N(C)[C@@H](C)C(=O)OC1CC(=O)N(C)c3cc(cc(OC)c3Cl)C/C(C)=C/C=C/C(OC)C3(O)CC(OC(=O)N3)C(C)C3OC13C)C1(C)OC1C(C)C1CC(O)(NC(=O)O1)C(OC)/C=C/C=C(\C)C2` (stereo partly specified) the same measures were 0.14 nM and 0.1 nM.
On the same counts, the results for `COc1cc2cc(c1Cl)N(C)C(=O)CC(OC(=O)[C@H](C)N(C)C(=O)CCCSSC)C1(C)OC1C(C)C1CC(O)(NC(=O)O1)C(OC)/C=C/C=C(\C)C2` (stereo partly specified) are 0.0085 nM and 0.038 nM.
Turning to `COc1cc2cc(c1Cl)N(C)C(=O)CC(OC(=O)[C@@H](C)N(C)C(=O)CCS)C1(C)OC1C(C)C1CC(O)(NC(=O)O1)C(OC)/C=C/C=C(\C)C2` (stereo partly specified), the IC50 in the experiment on KB and with SK-BR-3 was more than 3 nM in each case.
For `COc1cc2cc(c1Cl)N(C)C(=O)CC(O)C1(C)OC1C(C)C1CC(O)(NC(=O)O1)C(OC)/C=C/C=C(\C)C2` (stereo unspecified) [MAYTANSINOL], the IC50 with KB was more than 3 nM; in the experiment on SK-BR-3, 1.2 nM.
Compound `COc1cc2cc(c1Cl)N(C)C(=O)CC(OC(=O)[C@H](C)N(C)C(=O)CCSSc1ccccc1)C1(C)OC1C(C)C1CC(O)(NC(=O)O1)C(OC)/C=C/C=C(\C)C2` (stereo partly specified) had an IC50 in the experiment with KB of 0.1 nM.
As to `COc1cc2cc(c1Cl)N(C)C(=O)CC(OC(=O)[C@H](C)N(C)C(=O)CCC(C)(C)SSC(C)(C)CCC(=O)N(C)[C@@H](C)C(=O)OC1CC(=O)N(C)c3cc(cc(OC)c3Cl)C/C(C)=C/C=C/C(OC)C3(O)CC(OC(=O)N3)C(C)C3OC13C)C1(C)OC1C(C)C1CC(O)(NC(=O)O1)C(OC)/C=C/C=C(\C)C2` (stereo partly specified), the values for the IC50 in the experiment on KB and in the experiment with SK-BR-3 were 0.0016 nM and 0.0012 nM, respectively.
As to `COc1cc2cc(c1Cl)N(C)C(=O)CC(OC(=O)[C@H](C)N(C)C(=O)CCSSC)C1(C)OC1C(C)C1CC(O)(NC(=O)O1)C(OC)/C=C/C=C(\C)C2` (stereo partly specified), the IC50 in the experiment with KB is 0.029 nM; in the experiment on SK-BR-3, 0.014 nM; with A-431, less than 0.03 nM; in the experiment with A549, 0.12 nM; in the experiment with HCT-15, 0.13 nM; in the experiment with MCF7, less than 0.03 nM. The IC50 is 0.03 nM in the experiment with A-375, 0.04 nM in the experiment with SW-620 and 0.05 nM in the experiment with OVCAR-3.
Consider `COc1cc2cc(c1Cl)N(C)C(=O)CC(OC(=O)[C@H](C)N(C)C(=O)CC[C@H](C)SSC)C1(C)OC1C(C)C1CC(O)(NC(=O)O1)C(OC)/C=C/C=C(\C)C2` (stereo partly specified), for which the IC50 with KB is 0.04 nM; with SK-BR-3, 0.032 nM.
On the same counts, the results for `COc1cc2cc(c1Cl)N(C)C(=O)CC(OC(=O)[C@H](C)N(C)C(=O)CCSSC(C)CCC(=O)O)C1(C)OC1C(C)C1CC(O)(NC(=O)O1)C(OC)/C=C/C=C(\C)C2` (stereo partly specified) are 1.8 nM and 3.4 nM.
As for `COc1cc2cc(c1Cl)N(C)C(=O)CC(OC(=O)[C@@H](C)N(C)C(=O)CC[C@H](C)SSC)C1(C)OC1C(C)C1CC(O)(NC(=O)O1)C(OC)/C=C/C=C(\C)C2` (stereo partly specified), the IC50 in the experiment on KB and with SK-BR-3 was more than 3 nM throughout.
Regarding `COc1cc2cc(c1Cl)N(C)C(=O)CC(OC(=O)[C@H](C)N(C)C(=O)CCC(C)(C)S)C1(C)OC1C(C)C1CC(O)(NC(=O)O1)C(OC)/C=C/C=C(\C)C2` (stereo partly specified), the values for the IC50 with KB and in the experiment with SK-BR-3 were 0.29 nM and 0.12 nM, respectively.
On the same counts, the results for `COc1cc2cc(c1Cl)N(C)C(=O)CC(OC(=O)[C@@H](C)N(C)C(=O)CCC(C)(C)SSC)C1(C)OC1C(C)C1CC(O)(NC(=O)O1)C(OC)/C=C/C=C(\C)C2` (stereo partly specified) are more than 0.3 nM and more than 0.3 nM.
For `COc1cc2cc(c1Cl)N(C)C(=O)CC(OC(=O)[C@H](C)N(C)C(=O)CCC(C)(C)SSC)C1(C)OC1C(C)C1CC(O)(NC(=O)O1)C(OC)/C=C/C=C(\C)C2` (stereo partly specified) the same measures were 0.0011 nM and 0.0032 nM.
On the same counts, the results for `COc1cc2cc(c1Cl)N(C)C(=O)CC(OC(=O)[C@@H](C)N(C)C(=O)CCSSC)C1(C)OC1C(C)C1CC(O)(NC(=O)O1)C(OC)/C=C/C=C(\C)C2` (stereo partly specified) are 3 nM and 6 nM.
For `COc1cc2cc(c1Cl)N(C)C(=O)CC(OC(=O)[C@@H](C)N(C)C(=O)CCC(C)SSC)C1(C)OC1C(C)C1CC(O)(NC(=O)O1)C(OC)/C=C/C=C(\C)C2` (mixture of isomers), the IC50 in the experiment with KB came out at 1.2 nM; in the experiment on SK-BR-3, 0.22 nM.
As for `COc1cc2cc(c1Cl)N(C)C(=O)C[C@H](OC(=O)[C@H](C)N(C)C(C)=O)[C@]1(C)O[C@H]1[C@H](C)[C@@H]1C[C@@](O)(NC(=O)O1)[C@H](OC)/C=C/C=C(\C)C2` [MAYTANSINE], the IC50 in the experiment with KB amounted to 0.034 nM; in the experiment on SK-BR-3, 0.03 nM; in the experiment with A-431 it was 0.04 nM; in the experiment on A549, 0.16 nM; with HCT-15, 0.75 nM; with MCF7, 0.044 nM. In addition, the IC50 with A-375 is 0.037 nM; in the experiment with SW-620 it was more than 0.1 nM; with OVCAR-3, 0.1 nM.
For the compound `COc1cc2cc(c1Cl)N(C)C(=O)CC(OC(=O)[C@@H](C)N(C)C(=O)CC[C@@H](C)SSC)C1(C)OC1C(C)C1CC(O)(NC(=O)O1)C(OC)/C=C/C=C(\C)C2` (stereo partly specified), the figures for the IC50 with KB and in the experiment with SK-BR-3 were 2.4 nM and 2.2 nM, respectively.
As to `COc1cc2cc(c1Cl)N(C)C(=O)CC(OC(=O)[C@@H](C)N(C)C(=O)CCCSSC)C1(C)OC1C(C)C1CC(O)(NC(=O)O1)C(OC)/C=C/C=C(\C)C2` (stereo partly specified), it took 2 nM to reach half-maximal inhibition in the experiment with KB (IC50).
As for `COc1cc2cc(c1Cl)N(C)C(=O)CC(OC(=O)[C@H](C)N(C)C(=O)CCC(C)SSC)C1(C)OC1C(C)C1CC(O)(NC(=O)O1)C(OC)/C=C/C=C(\C)C2` (mixture of isomers), the results for the IC50 in the experiment with KB and in the experiment with SK-BR-3 were 0.011 nM and 0.0042 nM, respectively.
For `COc1cc2cc(c1Cl)N(C)C(=O)CC(OC(=O)[C@H](C)N(C)C(=O)CC[C@@H](C)SSC)C1(C)OC1C(C)C1CC(O)(NC(=O)O1)C(OC)/C=C/C=C(\C)C2` (stereo partly specified) the same measures were 0.042 nM and 0.027 nM.
On the same counts, the results for `COc1cc2cc(c1Cl)N(C)C(=O)CC(OC(=O)[C@H](C)N(C)C(=O)CCC(C)(C)SSCCCC(=O)O)C1(C)OC1C(C)C1CC(O)(NC(=O)O1)C(OC)/C=C/C=C(\C)C2` (stereo partly specified) are 23 nM and 7.1 nM.
For `COc1cc2cc(c1Cl)N(C)C(=O)CC(OC(=O)[C@H](C)N(C)C(=O)CCS)C1(C)OC1C(C)C1CC(O)(NC(=O)O1)C(OC)/C=C/C=C(\C)C2` (stereo partly specified) the same measures were 1.1 nM and 1.1 nM.
On to `COc1cc2cc(c1Cl)N(C)C(=O)CC(OC(=O)[C@@H](C)N(C)C(=O)CCC(C)(C)S)C1(C)OC1C(C)C1CC(O)(NC(=O)O1)C(OC)/C=C/C=C(\C)C2` (stereo partly specified), for which the IC50 in the experiment with KB was more than 1 nM; with SK-BR-3, 3.3 nM.

What is called IC50 is the concentration that inhibits the measured activity by half. A high value points to weaker potency.

(Values after ChEMBL document CHEMBL1138066, “Semisynthetic maytansine analogues for the targeted treatment of cancer” (J Med Chem, 2006).)
